Assay results as given in ChEMBL document CHEMBL1149162 (J Med Chem, 2004).

How the values were obtained:
D(4) dopamine receptor [1] = target: T1, D(4) dopamine receptor (Homo sapiens, UniProt P21917); assay: Effective concentration against human Dopamine receptor D4
T1 sequence (P21917 whole entry): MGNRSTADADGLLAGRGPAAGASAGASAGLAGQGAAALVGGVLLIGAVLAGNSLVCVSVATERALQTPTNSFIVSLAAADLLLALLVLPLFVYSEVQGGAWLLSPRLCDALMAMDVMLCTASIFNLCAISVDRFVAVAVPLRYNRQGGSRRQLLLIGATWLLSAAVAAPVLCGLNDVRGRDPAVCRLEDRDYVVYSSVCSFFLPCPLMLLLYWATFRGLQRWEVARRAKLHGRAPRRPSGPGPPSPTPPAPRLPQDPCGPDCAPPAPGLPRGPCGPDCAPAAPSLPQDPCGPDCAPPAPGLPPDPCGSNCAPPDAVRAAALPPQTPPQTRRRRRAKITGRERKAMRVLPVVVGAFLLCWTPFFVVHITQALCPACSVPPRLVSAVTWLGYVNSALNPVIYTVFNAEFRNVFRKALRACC

D(4) dopamine receptor [2] = target: T1, D(4) dopamine receptor; assay: Binding affinity against human Dopamine receptor D4 by [3H]-spiperone displacement.
[3] = target: T2, D(4) dopamine receptor (Homo sapiens) (UniProt P21917); assay: D4 efficacy against human Dopamine receptor D4 expressed in HEK293 cells; assay type: functional, cell-based
T2 sequence (whole entry): T1 sequence (P21917 whole entry)

D(2) dopamine receptor = D(2) dopamine receptor (Homo sapiens, UniProt P14416); assay: Binding affinity against human Dopamine receptor D2 using [3H]spiperone as radioligand
D(2) dopamine receptor, sequence (P14416 whole entry): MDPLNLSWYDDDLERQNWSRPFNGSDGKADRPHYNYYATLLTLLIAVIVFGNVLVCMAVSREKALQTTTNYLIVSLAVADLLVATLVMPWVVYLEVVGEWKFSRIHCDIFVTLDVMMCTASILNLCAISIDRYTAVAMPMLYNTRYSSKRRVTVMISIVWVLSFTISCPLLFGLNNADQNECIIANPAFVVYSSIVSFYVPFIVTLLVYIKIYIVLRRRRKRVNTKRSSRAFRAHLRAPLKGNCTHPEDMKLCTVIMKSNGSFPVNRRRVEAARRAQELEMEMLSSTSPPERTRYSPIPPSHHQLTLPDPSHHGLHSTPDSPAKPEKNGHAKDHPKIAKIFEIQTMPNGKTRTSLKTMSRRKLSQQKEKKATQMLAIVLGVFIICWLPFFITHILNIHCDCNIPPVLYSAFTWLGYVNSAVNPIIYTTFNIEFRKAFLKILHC

[4] = target: T2, D(4) dopamine receptor (Homo sapiens); assay: D4 efficacy was measured using recombinant human D4 receptor expressed in HEK293 cells; assay type: functional, cell-based
Outline: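 Human D4.4 coexpressed with Gαq05 in HEK293 cells, plated 20 000 cells/well and cultured 2 days. Cells loaded 1 h at room temperature with 4 μM Fluo-4 plus 0.04% Pluronic F-127 in DPBS, washed four times. Compound added on FLIPR and calcium fluorescence recorded for 3 min. Data normalized to 10 μM dopamine response. EC50 is concentration giving 50% signal. n ≥ 3, ±SEM.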

D(4) dopamine receptor [5] = target: T1, D(4) dopamine receptor; assay: D4 efficacy was measured using recombinant human Dopamine receptor D4 expressed in HEK293 cells; assay type: cell-based
Outline: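 Human D4.4 co-expressed with Gαq05 in HEK293 cells, seeded at 20 000 cells/well and cultured 2 days. Loaded 1 h at room temperature with 4 μM Fluo-4 and 0.04% Pluronic F-127 in DPBS, then washed. Compound added on FLIPR and calcium fluorescence read for 3 min. EC50 is the concentration giving 50% signal; efficacy is % activation relative to 10 μM dopamine; n ≥ 3.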

| SMILES | EC50 (D(4) dopamine receptor [1]) | Ki (D(4) dopamine receptor [2]) | Efficacy [3] | Ki (D(2) dopamine receptor) | Efficacy [4] | EC50 (D(4) dopamine receptor [5]) |
| --- | --- | --- | --- | --- | --- | --- |
| c1ccc(N2CCN(Cc3nc4ccccc4[nH]3)CC2)cc1 | 10.1 nM | 52 nM | 37.5% | – | – | – |
| c1cncc(N2CCN(Cc3nc4ccccc4[nH]3)CC2)c1 | – | 376 nM | 24.9% | – | – | – |
| COc1ccc(N2CCN(Cc3nc4ccccc4[nH]3)CC2)cc1 | – | 20.4 nM | 4.8% | – | – | – |
| Clc1ccc(N2CCN(Cc3nc4ccccc4[nH]3)CC2)cc1 | – | 14.8 nM | 4.7% | > 10000 nM | – | – |
| Clc1cccc(N2CCN(Cc3nc4ccccc4[nH]3)CC2)c1 | – | 9.6 nM | – | > 10000 nM | 3.8% | – |
| c1ccc(N2CCN(Cc3nc4ccccc4[nH]3)CC2)nc1 [ABT-724] | – | 167 nM | – | – | – | 12.4 nM |
| COc1cccc(N2CCN(Cc3nc4ccccc4[nH]3)CC2)c1 | – | 26.5 nM | 5% | – | – | – |
| Clc1ccc(N2CCN(Cc3cc4ccccn4n3)CC2)cc1 | 154 nM | 2.7 nM | – | 1310 nM | – | – |
| COc1ccccc1N1CCN(Cc2nc3ccccc3[nH]2)CC1 | 5.6 nM | 4.3 nM | – | – | – | – |
| c1ccc2[nH]c(CN3CCN(c4ccncc4)CC3)nc2c1 | – | > 10000 nM | 4.8% | – | – | – |
| Fc1ccc(N2CCN(Cc3nc4ccccc4[nH]3)CC2)cc1 | – | 79.6 nM | 9.9% | – | – | – |
| Clc1ccccc1N1CCN(Cc2nc3ccc[nH]c-3n2)CC1 | 10000 nM | 719 nM | – | > 10000 nM | – | – |
| Clc1ccccc1N1CCN(Cc2nc3ccccc3[nH]2)CC1 | 1 nM | 8.5 nM | – | – | – | – |
